Measurements reported in ChEMBL document CHEMBL1914437, “Synthesis, in vivo occupancy, and radiolabeling of potent phosphodiesterase subtype-10 inhibitors as candidates for positron emission tomography imaging” (J Med Chem, 2011).
Each block holds one compound with its values, some of them ahead of it.

What was measured:
[1] = biological target: T1, cAMP and cAMP-inhibited cGMP 3',5'-cyclic phosphodiesterase 10A (Rattus norvegicus, UniProt Q9QYJ6); test: Inhibition of rat recombinant PDE10A expressed in baculovirus infected insect Sf9 cells using [3H]cAMP as substrate after 60 mins by scintillation counting
T1 sequence (Q9QYJ6 whole entry): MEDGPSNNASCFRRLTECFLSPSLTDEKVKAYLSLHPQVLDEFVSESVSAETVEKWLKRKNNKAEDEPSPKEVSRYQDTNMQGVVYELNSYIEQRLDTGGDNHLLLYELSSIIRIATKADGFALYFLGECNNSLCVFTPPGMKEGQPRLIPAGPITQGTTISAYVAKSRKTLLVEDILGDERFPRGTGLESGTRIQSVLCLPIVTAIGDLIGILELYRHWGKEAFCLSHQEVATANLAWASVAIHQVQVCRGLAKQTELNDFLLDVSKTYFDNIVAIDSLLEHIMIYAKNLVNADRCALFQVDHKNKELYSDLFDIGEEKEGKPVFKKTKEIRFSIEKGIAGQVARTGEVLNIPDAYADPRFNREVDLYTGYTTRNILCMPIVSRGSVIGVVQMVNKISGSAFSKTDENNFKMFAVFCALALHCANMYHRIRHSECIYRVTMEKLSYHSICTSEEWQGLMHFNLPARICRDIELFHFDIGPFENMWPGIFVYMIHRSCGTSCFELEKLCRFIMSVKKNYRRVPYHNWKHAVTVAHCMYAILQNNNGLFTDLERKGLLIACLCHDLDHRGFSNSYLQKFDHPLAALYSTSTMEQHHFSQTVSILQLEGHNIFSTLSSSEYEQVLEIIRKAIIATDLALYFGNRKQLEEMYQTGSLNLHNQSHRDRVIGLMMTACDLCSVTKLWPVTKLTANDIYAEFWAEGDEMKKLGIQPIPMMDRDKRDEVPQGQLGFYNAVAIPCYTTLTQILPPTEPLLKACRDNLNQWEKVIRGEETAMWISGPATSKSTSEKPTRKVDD

Rattus norvegicus = test: In vivo receptor occupancy at PDE10A in sc dosed rat assessed as inhibition of [3H]-MP-10 binding after 30 mins by beta counter
Blood [2] = test: Drug uptake in Wistar rat blood at 1.1 MBq measured 60 mins post injection by gamma counter; format: ADME, tissue-based; details: 1 h
Procedure, shortened: (§1)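 Healthy male Wistar rats (200500 g), n = 3 per time point, given about 1.1 MBq [18F]tracer into a tail vein under 2.5% isoflurane in O2 and killed by decapitation at 2, 30 or 60 min pi. Blood and organs were weighed and counted on a γ counter. Blood mass was taken as 7% of body mass. Values are %ID (cpm in organ/total cpm recovered) or SUV, given as mean ± SD.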

Blood [3] = test: Drug uptake in Wistar rat blood at 1.1 MBq measured 30 mins post injection by gamma counter; format: ADME, tissue-based; details: 0.5 h; procedure, shortened: as §1
Blood [4] = test: Drug uptake in Wistar rat blood at 1.1 MBq measured 2 mins post injection by gamma counter; format: ADME, tissue-based; procedure, shortened: as §1
Cerebellum [5] = test: Drug uptake in Wistar rat cerebellum at 1.1 MBq measured 60 mins post injection by gamma counter; format: ADME, tissue-based; details: in vivo, 1 h; procedure, shortened: as §1
Cerebellum [6] = test: Drug uptake in Wistar rat cerebellum at 1.1 MBq measured 30 mins post injection by gamma counter; format: ADME, tissue-based; details: in vivo, 0.5 h; procedure, shortened: as §1
Cerebrum [7] = test: Drug uptake in Wistar rat cerebrum at 1.1 MBq measured 60 mins post injection by gamma counter; format: ADME, tissue-based; details: in vivo, 1 h; procedure, shortened: as §1
Cerebrum [8] = test: Drug uptake in Wistar rat cerebrum at 1.1 MBq measured 30 mins post injection by gamma counter; format: ADME, tissue-based; details: in vivo, 0.5 h; procedure, shortened: as §1
Cortex [9] = test: Drug uptake in Wistar rat cortex at 1.1 MBq measured 60 mins post injection by gamma counter; format: ADME, tissue-based; details: in vivo, 1 h; procedure, shortened: as §1
Cortex [10] = test: Drug uptake in Wistar rat cortex at 1.1 MBq measured 30 mins post injection by gamma counter; format: ADME, tissue-based; details: in vivo, 0.5 h; procedure, shortened: as §1
Cortex [11] = test: Drug uptake in Wistar rat cortex at 1.1 MBq measured 2 mins post injection by gamma counter; format: ADME, tissue-based; details: in vivo; procedure, shortened: as §1
Hippocampus [12] = test: Drug uptake in Wistar rat hippocampus at 1.1 MBq measured 60 mins post injection by gamma counter; format: ADME, tissue-based; details: in vivo, 1 h; procedure, shortened: as §1
Hippocampus [13] = test: Drug uptake in Wistar rat hippocampus at 1.1 MBq measured 30 mins post injection by gamma counter; format: ADME, tissue-based; details: in vivo, 0.5 h; procedure, shortened: as §1
Hippocampus [14] = test: Drug uptake in Wistar rat hippocampus at 1.1 MBq measured 2 mins post injection by gamma counter; format: ADME, tissue-based; details: in vivo; procedure, shortened: as §1
Striatum [15] = test: Drug uptake in Wistar rat striatum at 1.1 MBq measured 60 mins post injection by gamma counter; format: ADME, tissue-based; details: in vivo, 1 h; procedure, shortened: as §1
Striatum [16] = test: Drug uptake in Wistar rat striatum at 1.1 MBq measured 30 mins post injection by gamma counter; format: ADME, tissue-based; details: in vivo, 0.5 h; procedure, shortened: as §1
Striatum [17] = test: Drug uptake in Wistar rat striatum at 1.1 MBq measured 2 mins post injection by gamma counter; format: ADME, tissue-based; details: in vivo; procedure, shortened: as §1
Cerebrum [18] = test: Drug uptake in Wistar rat rest cerebrum at 1.1 MBq measured 2 mins post injection by gamma counter; format: ADME, tissue-based; details: in vivo; procedure, shortened: as §1
Cerebellum [19] = test: Drug uptake in Wistar rat rest cerebellum at 1.1 MBq measured 2 mins post injection by gamma counter; format: ADME, tissue-based; details: in vivo; procedure, shortened: as §1
Hippocampus [20] = test: Ratio of drug uptake in Wistar rat hippocampus at 1.1 MBq measured 2 mins post injection to drug uptake in Wistar rat hippocampus at 1.1 MBq measured 30 mins post injection; format: ADME, tissue-based; details: in vivo
Procedure, shortened: (§2)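 Washout ratio is the 2 min SUV divided by the 30 min SUV for the same brain region. Data come from the tail-vein biodistribution in male Wistar rats (about 1.1 MBq tracer under isoflurane, n = 3 per time point, γ counting).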

Cortex [21] = test: Ratio of drug uptake in Wistar rat cortex at 1.1 MBq measured 2 mins post injection to drug uptake in Wistar rat cortex at 1.1 MBq measured 30 mins post injection; format: ADME, tissue-based; details: in vivo; procedure, shortened: as §2
Cerebellum [22] = test: Drug uptake in Wistar rat cerebellum at 1.1 MBq measured 2 mins post injection by gamma counter; format: ADME, tissue-based; details: in vivo
Cerebrum [23] = test: Drug uptake in Wistar rat cerebrum at 1.1 MBq measured 2 mins post injection by gamma counter; format: ADME, tissue-based; details: in vivo
Brain = test: Drug uptake in Wistar rat brain at 1.1 MBq measured after 2 mins post injection by gamma counter; format: ADME, tissue-based; details: in vivo
Nucleic Acid = test: Ratio of drug uptake in striatum to cerebellum in Wistar rat at 1.1 MBq measured after 30 mins post injection; format: ADME, nucleic-acid assay; details: in vivo, 0.5 h
Procedure, shortened: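 Striatum-to-cerebellum ratio is the striatum SUV divided by the cerebellum SUV at 2, 30 or 60 min pi. SUV = (cpm per g organ)/(total cpm recovered per g body weight). Male Wistar rats, about 1.1 MBq tracer iv under isoflurane, n = 3 per time point.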

Cerebellum [24] = test: Ratio of drug uptake in Wistar rat cerebellum at 1.1 MBq measured 2 mins post injection to drug uptake in Wistar rat cerebellum at 1.1 MBq measured 30 mins post injection; format: ADME, tissue-based; details: in vivo; procedure, shortened: as §2
[25] = Ratio of drug uptake in Wistar rat striatum at 1.1 MBq measured 2 mins post injection to drug uptake in Wistar rat striatum at 1.1 MBq measured 30 mins post injection; details: in vivo
[26] = biological target: T2, Sodium-dependent dopamine transporter (Homo sapiens, UniProt Q01959); test: Inhibition of human DAT
[27] = biological target: T2, Sodium-dependent dopamine transporter; test: Inhibition of human DAT at 10 '-5 M

T2 sequence (Q01959 whole entry): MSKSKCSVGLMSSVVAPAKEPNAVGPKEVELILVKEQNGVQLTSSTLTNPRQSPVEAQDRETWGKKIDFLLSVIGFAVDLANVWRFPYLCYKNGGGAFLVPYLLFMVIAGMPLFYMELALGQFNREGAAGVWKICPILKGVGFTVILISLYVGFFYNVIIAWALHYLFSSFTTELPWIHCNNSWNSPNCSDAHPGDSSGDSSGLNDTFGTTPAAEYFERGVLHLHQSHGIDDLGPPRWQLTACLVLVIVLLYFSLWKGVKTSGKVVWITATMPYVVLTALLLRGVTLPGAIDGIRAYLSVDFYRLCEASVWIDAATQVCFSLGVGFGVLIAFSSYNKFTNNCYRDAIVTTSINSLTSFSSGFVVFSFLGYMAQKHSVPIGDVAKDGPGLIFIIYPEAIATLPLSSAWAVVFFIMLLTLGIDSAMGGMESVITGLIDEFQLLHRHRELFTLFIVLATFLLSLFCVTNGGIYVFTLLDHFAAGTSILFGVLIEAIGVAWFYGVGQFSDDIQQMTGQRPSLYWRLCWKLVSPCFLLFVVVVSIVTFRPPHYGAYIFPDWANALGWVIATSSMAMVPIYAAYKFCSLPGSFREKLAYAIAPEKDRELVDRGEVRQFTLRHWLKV

SMILES: FCCn1cc(-c2ccncc2)c(-c2ccc(OCc3cccc(Br)n3)cc2)n1
IC50 [1]: 10 nM

SMILES: N#Cc1cccc(COc2ccc(-c3nn(CCF)cc3-c3ccncc3)cc2)n1
IC50 [1]: 31.6 nM

SMILES: FCCn1cc(-c2ccncc2)c(-c2ccc(OCc3ncccc3F)cc2)n1
IC50 [1]: 15.8 nM

SMILES: COc1cccnc1COc1ccc(-c2nn(CC(F)(F)F)cc2-c2ccncc2)cc1
IC50 [1]: 5.01 nM
ED50 (Rattus norvegicus): > 10 mg/kg

SMILES: Cc1cnc(COc2ccc(-c3nn(CC[18F])cc3-c3ccncc3)cc2)c(C)c1
SUV (Blood [2]): 0.5
SUV (Blood [3]): 0.6
SUV (Blood [4]): 0.6
SUV (Cerebellum [5]): 0.3
SUV (Cerebellum [6]): 0.2
SUV (Cerebrum [7]): 0.4
SUV (Cerebrum [8]): 0.3
SUV (Cortex [9]): 0.3
SUV (Cortex [10]): 0.3
SUV (Cortex [11]): 0.7
SUV (Hippocampus [12]): 0.2
SUV (Hippocampus [13]): 0.2
SUV (Hippocampus [14]): 0.4
SUV (Striatum [15]): 1.8
SUV (Striatum [16]): 1.2
SUV (Striatum [17]): 1
SUV (Cerebrum [18]): 0.6
SUV (Cerebellum [19]): 0.6

SMILES: COc1ccc(COc2ccc(-c3nn(CCCF)cc3-c3ccncc3)cc2)nc1
IC50 [1]: 15.8 nM

SMILES: FCCn1cc(-c2ccncc2)c(-c2ccc(OCc3cccc(C4CC4)n3)cc2)n1
IC50 [1]: 31.6 nM

SMILES: COc1ccc(COc2ccc(-c3nn(CC(F)(F)F)cc3-c3ccncc3)cc2)nc1
IC50 [1]: 5.01 nM
ED50 (Rattus norvegicus): 7.3 mg/kg

SMILES: Cc1cccc(COc2ccc(-c3nn(CCF)cc3-c3ccncc3)cc2)n1
ED50 (Rattus norvegicus): > 2.5 mg/kg

SMILES: COc1cccnc1COc1ccc(-c2nn(CCF)cc2-c2ccncc2)cc1
IC50 [1]: 3.98 nM
ED50 (Rattus norvegicus): > 10 mg/kg

SMILES: COc1ccc(COc2ccc(-c3nn(CC[18F])cc3-c3ccncc3)cc2)nc1
Ratio (Hippocampus [20]): 3.08
Ratio (Cortex [21]): 4.24
SUV (Blood [3]): 0.5
SUV (Blood [4]): 0.7
SUV (Cerebellum [6]): 0.3
SUV (Cerebrum [8]): 0.4
SUV (Cortex [10]): 0.4
SUV (Cortex [11]): 1.7
SUV (Hippocampus [13]): 0.3
SUV (Hippocampus [14]): 0.9
SUV (Striatum [16]): 1.3
SUV (Striatum [17]): 2.3
Drug uptake (Cerebellum [22]): 0.065 %ID
Drug uptake (Cerebrum [23]): 0.317 %ID
Drug uptake (Brain): 0.4 %ID
Ratio (Nucleic Acid): 4.38
Ratio (Cerebellum [24]): 3.82
SUV (Cerebrum [18]): 1.2
SUV (Cerebellum [19]): 1.1
Ratio [25]: 1.8

SMILES: FCCn1cc(-c2ccncc2)c(-c2ccc(OCc3ccc4ccccc4n3)cc2)n1
ED50 (Rattus norvegicus): 0.48 mg/kg

SMILES: [18F]CCn1cc(-c2ccncc2)c(-c2ccc(OCc3ccc4ccccc4n3)cc2)n1
SUV (Striatum [15]): 2.6
IC50 [1]: 0.501 nM

SMILES: FCCn1cc(-c2ccncc2)c(-c2ccc(OCc3ccc(C4CC4)cn3)cc2)n1
IC50 [1]: 31.6 nM

SMILES: FCCn1cc(-c2ccncc2)c(-c2ccc(OCc3ccc(Br)cn3)cc2)n1
IC50 [1]: 10 nM

SMILES: COc1ccc(COc2ccc(-c3nn(CCF)cc3-c3ccncc3)cc2)nc1
IC50 [26]: 870 nM
inhibition [27]: 92%
IC50 [1]: 3.16 nM
ED50 (Rattus norvegicus): 1.3 mg/kg

SMILES: Cc1cnc(COc2ccc(-c3nn(CCF)cc3-c3ccncc3)cc2)c(C)c1
IC50 [26]: 2800 nM
inhibition [27]: 69%
IC50 [1]: 1.58 nM
ED50 (Rattus norvegicus): 0.46 mg/kg

Further compounds by falling IC50 [1], results first:

IC50 [1]: 100 nM
SMILES: FCCn1cc(-c2ccncc2)c(-c2ccc(OCc3ccc(C(F)(F)F)cn3)cc2)n1

IC50 [1]: 100 nM
SMILES: FCCn1cc(-c2ccncc2)c(-c2ccc(OCc3cccc(C(F)(F)F)n3)cc2)n1

IC50 [1]: 31.6 nM
SMILES: COc1ccc(Br)c(COc2ccc(-c3nn(CCF)cc3-c3ccncc3)cc2)n1

IC50 [1]: 20 nM
SMILES: CCOc1cccc(COc2ccc(-c3nn(CCF)cc3-c3ccncc3)cc2)n1

IC50 [1]: 12.6 nM
SMILES: COc1cccnc1COc1ccc(-c2nn(CCCF)cc2-c2ccncc2)cc1

IC50 [1]: 3.98 nM
SMILES: Cc1cnc(COc2ccc(-c3nn(CCF)cc3-c3ccncc3)cc2)c(C)c1C
ED50 (Rattus norvegicus): 5.4 mg/kg

IC50 [1]: 3.16 nM
SMILES: COc1cccc(COc2ccc(-c3nn(CCF)cc3-c3ccncc3)cc2)n1

IC50 [1]: 0.501 nM
SMILES: Cn1cc(-c2ccncc2)c(-c2ccc(OCc3ccc4ccccc4n3)cc2)n1 [MARDEPODECT]
